Reference: ChEMBL document CHEMBL4261570, “Design, Synthesis and Preliminary Antimicrobial Evaluation of N-Alkyl Chain Tethered C-5 Functionalized Bis-Isatins” (Medchemcomm, 2017)
Calls of active or inactive are those of the source. The calls are words filed in the database; no cut-off is given here.

What was measured:
Naegleria fowleri = assay: Antiparasitic activity against Naegleria fowleri KUL trophozoites assessed as parasite growth inhibition after 48 hrs by ATP bioluminescence-based CellTiter-Glo luminescent cell viability assay; type: functional, organism-based
How it was run: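 Strain KUL trophozoites cultured axenically in Nelson's medium with 10% FBS at 37 °C. Each well held 10 000 trophozoites, incubated under aerobic conditions without the anaerobe pouch. Read-out was CellTiter-Glo luminescence. Positive control was 50 μM amphotericin B. Hits were serially diluted in triplicate, 8 points from 0.39 to 50 μM, and EC50 was taken from dose-response curves.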

Trichomonas vaginalis = assay: Antiparasitic activity against Trichomonas vaginalis assessed as parasite growth inhibition at 50 uM after 24 hrs by hemacytometer relative to control; type: functional; settings: read-out: GI
How it was run: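 G3 strain cultured in TYM Diamond's medium in 15 mL tubes, with compound in DMSO. Controls were untreated and 0.1% DMSO. After 24 h, cells were counted by hemacytometer and normalized to the DMSO controls. Screening was at 50 μM. IC50 came from titrations of 5–40 μM with variable-slope regression, 4 independent trials on different days, and was then re-confirmed.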

Giardia intestinalis [1] = assay: Antiparasitic activity against Giardia lamblia WB trophozoites assessed as parasite growth inhibition at 50 uM after 48 hrs by ATP bioluminescence-based CellTiter-Glo luminescent cell viability assay relative to control; type: functional; settings: Giardia duodenalis; for inhibition of growth at 50 µM: read-out: GI
How it was run: (§1)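 Trophozoites kept axenically in TYI-S-33 with penicillin and streptomycin. Each well held 5000 trophozoites and was incubated 48 h at 37 °C under anaerobic conditions in a GasPak pouch. Read-out was CellTiter-Glo ATP luminescence. Controls were 0.5% DMSO vehicle and 30 μM metronidazole. Primary screen at 50 μM in duplicate; hits were those above 50% inhibition. EC50 came from triplicate 8-point series (0.39–50 μM) and dose-response curves.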

Entamoeba histolytica = assay: Antiparasitic activity against Entamoeba histolytica HM-1:IMSS trophozoites assessed as parasite growth inhibition at 50 uM after 48 hrs by ATP bioluminescence-based CellTiter-Glo luminescent cell viability assay relative to control; type: functional; settings: for inhibition of growth at 50 µM: read-out: GI; how it was run: as §1
Aspergillus parasiticus [2] = assay: Antifungal activity against Aspergillus parasiticus NRRL5862 assessed as fungal growth at 500 uM after 24 hrs by microtiter plate liquid bioassay (reference value: 100%); type: functional
How it was run: (§2)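 A. parasiticus grown at 35 °C on PDA. Liquid assay in RPMI 1640, 3 × 104 to 5 × 10^4 CFU per mL, triplicate wells, 35 °C. Compounds in DMSO (<2% in media). No-treatment wells carry matched DMSO. Wells scored visually 0–4 versus the no-treatment control: 0 clear, 1 25%, 2 50%, 3 75%, 4 no reduction. Scoring follows CLSI M38-A.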

Aspergillus parasiticus [3] = assay: Antifungal activity against Aspergillus parasiticus NRRL5862 assessed as fungal growth at 500 uM after 48 hrs by microtiter plate liquid bioassay (reference value: 100%); type: functional; how it was run: as §2
Saccharomyces cerevisiae [4] = assay: Antifungal activity against Saccharomyces cerevisiae BY4741 assessed as fungal growth at 500 uM after 24 hrs by microtiter plate liquid bioassay (reference value: 100%); type: functional
Saccharomyces cerevisiae [5] = assay: Antifungal activity against Saccharomyces cerevisiae BY4741 assessed as fungal growth at 500 uM after 48 hrs by microtiter plate liquid bioassay (reference value: 100%); type: functional
[6] = system: Lacticaseibacillus rhamnosus; assay: Toxicity in Lactobacillus rhamnosus ATCC 53103 at 100 uM measured after overnight incubation by disc diffusion method; type: organism-based, GG; settings: in vivo
How it was run: (§3)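 Grown in Lactobacilli MRS at 37 °C under anaerobic conditions. Blank 6 mm discs were soaked 20 min at room temperature in a 100 μM working dilution in medium. Discs were placed on streaked agar alongside DMSO vehicle and antibiotic discs (levofloxacin, gentamicin), incubated overnight at 37 °C, and zones of inhibition measured in mm.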

[7] = system: Limosilactobacillus reuteri; assay: Toxicity in Lactobacillus reuteri ATCC 23272 at 100 uM measured after overnight incubation by disc diffusion method; type: organism-based; settings: in vivo; how it was run: as §3
[8] = system: Lactobacillus acidophilus; assay: Toxicity in Lactobacillus acidophilus ATCC 43560 at 100 uM measured after overnight incubation by disc diffusion method; type: organism-based; settings: in vivo; how it was run: as §3
Escherichia coli = assay: Toxicity in Escherichia coli K-12 MG1655 at 100 uM measured after overnight incubation by disc diffusion method; type: organism-based, K-12 substr. MG1655; settings: in vivo
How it was run: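 Grown in Luria broth at 37 °C under aerobic conditions. Blank 6 mm discs were soaked 20 min at room temperature in a 100 μM working dilution in medium. Discs were placed on streaked agar alongside DMSO vehicle and antibiotic discs (levofloxacin, gentamicin), incubated overnight at 37 °C, and inhibition zones measured in mm.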

Giardia intestinalis [9] = assay: Antiparasitic activity against Giardia lamblia WB trophozoites assessed as parasite growth inhibition after 48 hrs by ATP bioluminescence-based CellTiter-Glo luminescent cell viability assay; type: functional, organism-based; settings: Giardia duodenalis; how it was run: as §1

CCCCCCCCCCCCCCCCOP(=O)([O-])OCC[N+](C)(C)C [MILTEFOSINE]
IC50 (Naegleria fowleri): 54.5 µM

O=C1C(=O)N(CCCCN2C(=O)C(=O)c3cc(Cl)ccc32)c2ccccc21
inhibition of growth at 50 µM (Trichomonas vaginalis): 100%
growth inhibition (GI) (Giardia intestinalis [1]): inactive
growth inhibition (GI) (Entamoeba histolytica): inactive
Activity (Aspergillus parasiticus [2]): 100%
Activity (Aspergillus parasiticus [3]): 100%
Activity (Saccharomyces cerevisiae [4]): 25%
Activity (Saccharomyces cerevisiae [5]): 75%
Activity [6]: Non-Toxic
Activity [7]: Non-Toxic
Activity [8]: Non-Toxic
Activity (Escherichia coli): Non-Toxic

O=C1C(=O)N(CCCCCN2C(=O)C(=O)c3cc(Br)ccc32)c2ccccc21
inhibition of growth at 50 µM (Trichomonas vaginalis): 100%
growth inhibition (GI) (Giardia intestinalis [1]): inactive
growth inhibition (GI) (Entamoeba histolytica): inactive
Activity (Aspergillus parasiticus [2]): 100%
Activity (Aspergillus parasiticus [3]): 100%
Activity (Saccharomyces cerevisiae [4]): 50%
Activity (Saccharomyces cerevisiae [5]): 100%
Activity [6]: Non-Toxic
Activity [7]: Non-Toxic
Activity [8]: Non-Toxic
Activity (Escherichia coli): Non-Toxic

O=C1C(=O)N(CCN2C(=O)C(=O)c3ccccc32)c2ccccc21
inhibition of growth at 50 µM (Trichomonas vaginalis): 96.8%
inhibition of growth at 50 µM (Giardia intestinalis [1]): 6.75%
growth inhibition (GI) (Entamoeba histolytica): inactive
Activity [6]: Non-Toxic
Activity [7]: Non-Toxic
Activity [8]: Non-Toxic
Activity (Escherichia coli): Non-Toxic

O=C1C(=O)N(CCCCN2C(=O)C(=O)c3cc(F)ccc32)c2ccccc21
inhibition of growth at 50 µM (Trichomonas vaginalis): 100%
inhibition of growth at 50 µM (Giardia intestinalis [1]): 1.2%
growth inhibition (GI) (Entamoeba histolytica): inactive
Activity [6]: Non-Toxic
Activity [7]: Non-Toxic
Activity [8]: Non-Toxic
Activity (Escherichia coli): Non-Toxic

O=C1C(=O)N(CCCCCCN2C(=O)C(=O)c3cc(F)ccc32)c2ccccc21
inhibition of growth at 50 µM (Trichomonas vaginalis): 100%
inhibition of growth at 50 µM (Giardia intestinalis [1]): 30.9%
growth inhibition (GI) (Entamoeba histolytica): inactive
Activity [6]: Non-Toxic
Activity [7]: Non-Toxic
Activity [8]: Non-Toxic
Activity (Escherichia coli): Non-Toxic

O=C1C(=O)N(CCCCCCCCN2C(=O)C(=O)c3cc(F)ccc32)c2ccccc21
inhibition of growth at 50 µM (Trichomonas vaginalis): 100%
growth inhibition (GI) (Giardia intestinalis [1]): inactive
inhibition of growth at 50 µM (Entamoeba histolytica): 13.8%
Activity [6]: Non-Toxic
Activity [7]: Non-Toxic
Activity [8]: Non-Toxic
Activity (Escherichia coli): Non-Toxic

O=C1C(=O)N(CCCN2C(=O)C(=O)c3cc(Cl)ccc32)c2ccccc21
inhibition of growth at 50 µM (Trichomonas vaginalis): 100%
growth inhibition (GI) (Giardia intestinalis [1]): inactive
growth inhibition (GI) (Entamoeba histolytica): inactive
Activity [6]: Non-Toxic
Activity [7]: Non-Toxic
Activity [8]: Non-Toxic
Activity (Escherichia coli): Non-Toxic

C[C@@H]1[C@H](O)[C@@H](C)/C=C/C=C/C=C/C=C/C=C/C=C/C=C/[C@H](O[C@@H]2O[C@H](C)[C@@H](O)[C@H](N)[C@@H]2O)C[C@@H]2O[C@](O)(C[C@@H](O)C[C@@H](O)[C@H](O)CC[C@@H](O)C[C@@H](O)CC(=O)O[C@H]1C)C[C@H](O)[C@H]2C(=O)O [AMPHOTERICIN B]
IC50 (Naegleria fowleri): 0.2 µM

O=C1C(=O)N(CCCCCCN2C(=O)C(=O)c3cc(Br)ccc32)c2ccccc21
inhibition of growth at 50 µM (Trichomonas vaginalis): 100%
inhibition of growth at 50 µM (Giardia intestinalis [1]): 43.2%
growth inhibition (GI) (Entamoeba histolytica): inactive
Activity [6]: Non-Toxic
Activity [7]: Non-Toxic
Activity [8]: Non-Toxic
Activity (Escherichia coli): Non-Toxic

O=C1C(=O)N(CCCCCCCCN2C(=O)C(=O)c3cc(Cl)ccc32)c2ccccc21
inhibition of growth at 50 µM (Trichomonas vaginalis): 75.8%
inhibition of growth at 50 µM (Giardia intestinalis [1]): 8.56%
growth inhibition (GI) (Entamoeba histolytica): inactive
Activity [6]: Non-Toxic
Activity [7]: Non-Toxic
Activity [8]: Non-Toxic
Activity (Escherichia coli): Non-Toxic

O=C1C(=O)N(CCN2C(=O)C(=O)c3cc(F)ccc32)c2ccccc21
inhibition of growth at 50 µM (Trichomonas vaginalis): 45.5%
inhibition of growth at 50 µM (Giardia intestinalis [1]): 8.15%
growth inhibition (GI) (Entamoeba histolytica): inactive
Activity [6]: Non-Toxic
Activity [7]: Non-Toxic
Activity [8]: Non-Toxic
Activity (Escherichia coli): Non-Toxic

O=C1C(=O)N(CCCCCCCCN2C(=O)C(=O)c3ccccc32)c2ccccc21
inhibition of growth at 50 µM (Trichomonas vaginalis): 30.3%
inhibition of growth at 50 µM (Giardia intestinalis [1]): 80.7%
inhibition of growth at 50 µM (Entamoeba histolytica): 100%
IC50 (Giardia intestinalis [9]): 38 µM
Activity [6]: Non-Toxic
Activity [7]: Non-Toxic
Activity [8]: Non-Toxic
Activity (Escherichia coli): Non-Toxic

O=C1C(=O)N(CCCN2C(=O)C(=O)c3ccccc32)c2ccccc21
inhibition of growth at 50 µM (Trichomonas vaginalis): 96.8%
inhibition of growth at 50 µM (Giardia intestinalis [1]): 7.84%
growth inhibition (GI) (Entamoeba histolytica): inactive
Activity [6]: Non-Toxic
Activity [7]: Non-Toxic
Activity [8]: Non-Toxic
Activity (Escherichia coli): Non-Toxic

O=C1C(=O)N(CCCCCN2C(=O)C(=O)c3ccccc32)c2ccccc21
inhibition of growth at 50 µM (Trichomonas vaginalis): 90.9%
inhibition of growth at 50 µM (Giardia intestinalis [1]): 94.3%
inhibition of growth at 50 µM (Entamoeba histolytica): 100%
IC50 (Giardia intestinalis [9]): 26 µM
Activity [6]: Non-Toxic
Activity [7]: Non-Toxic
Activity [8]: Non-Toxic
Activity (Escherichia coli): Non-Toxic

O=C1C(=O)N(CCCCCCN2C(=O)C(=O)c3ccccc32)c2ccccc21
inhibition of growth at 50 µM (Trichomonas vaginalis): 45.5%
inhibition of growth at 50 µM (Giardia intestinalis [1]): 9.68%
growth inhibition (GI) (Entamoeba histolytica): inactive
Activity [6]: Non-Toxic
Activity [7]: Non-Toxic
Activity [8]: Non-Toxic
Activity (Escherichia coli): Non-Toxic

O=C1C(=O)N(CCCCCCN2C(=O)C(=O)c3cc(Cl)ccc32)c2ccccc21
inhibition of growth at 50 µM (Trichomonas vaginalis): 93.9%
inhibition of growth at 50 µM (Giardia intestinalis [1]): 94.5%
growth inhibition (GI) (Entamoeba histolytica): inactive
IC50 (Giardia intestinalis [9]): 31.5 µM
Activity [6]: Non-Toxic
Activity [7]: Non-Toxic
Activity [8]: Non-Toxic
Activity (Escherichia coli): Non-Toxic

O=C1C(=O)N(CCCCCCCCN2C(=O)C(=O)c3cc(Br)ccc32)c2ccccc21
inhibition of growth at 50 µM (Trichomonas vaginalis): 96.8%
inhibition of growth at 50 µM (Giardia intestinalis [1]): 51.1%
growth inhibition (GI) (Entamoeba histolytica): inactive
Activity [6]: Non-Toxic
Activity [7]: Non-Toxic
Activity [8]: Non-Toxic
Activity (Escherichia coli): Non-Toxic

O=C1C(=O)N(CCN2C(=O)C(=O)c3cc(Br)ccc32)c2ccccc21
inhibition of growth at 50 µM (Trichomonas vaginalis): 100%
growth inhibition (GI) (Giardia intestinalis [1]): inactive
growth inhibition (GI) (Entamoeba histolytica): inactive
Activity [6]: Non-Toxic
Activity [7]: Non-Toxic
Activity [8]: Non-Toxic
Activity (Escherichia coli): Non-Toxic

O=C1C(=O)N(CCCCN2C(=O)C(=O)c3ccccc32)c2ccccc21
inhibition of growth at 50 µM (Trichomonas vaginalis): 61.3%
inhibition of growth at 50 µM (Giardia intestinalis [1]): 11.6%
growth inhibition (GI) (Entamoeba histolytica): inactive
Activity [6]: Non-Toxic
Activity [7]: Non-Toxic
Activity [8]: Non-Toxic
Activity (Escherichia coli): Non-Toxic

O=C1C(=O)N(CCCBr)c2ccccc21
inhibition of growth at 50 µM (Trichomonas vaginalis): 59.9%
inhibition of growth at 50 µM (Giardia intestinalis [1]): 22.9%
inhibition of growth at 50 µM (Entamoeba histolytica): 1.32%
Activity (Aspergillus parasiticus [2]): 75 - 100%
Activity (Aspergillus parasiticus [3]): 100%
Activity (Saccharomyces cerevisiae [4]): 50%
Activity (Saccharomyces cerevisiae [5]): 75%
Activity [6]: Non-Toxic
Activity [7]: Non-Toxic
Activity [8]: Non-Toxic
Activity (Escherichia coli): Non-Toxic

CCCCCCCCOC(=O)c1cc(O)c(O)c(O)c1 [OCTYL_GALLATE]
Activity (Aspergillus parasiticus [2]): 0%
Activity (Aspergillus parasiticus [3]): 0%
Activity (Saccharomyces cerevisiae [4]): 0%
Activity (Saccharomyces cerevisiae [5]): 0%
